Test results from ChEMBL document CHEMBL1687762, “Aerosol therapy with colistin methanesulfonate: a biopharmaceutical issue illustrated in rats” (Antimicrob Agents Chemother, 2010).

Experiments:
[1] = tested on: Rattus norvegicus; test: Bioavailability in Sprague-Dawley rat at 15 mg/kg administered via intratracheal nebulization; type: ADME, organism-based; settings: in vivo, inhaled_or_intranasal
Method in brief: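 CMS bioavailability after intratracheal nebulization in rats (15 mg/kg) was taken as the mean CMS plasma AUC after nebulization divided by the mean CMS AUC after i.v. dosing at the same dose. It is reported as an average value.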

[2] = tested on: Rattus norvegicus; test: Cmax in Sprague-Dawley rat at 15 mg/kg administered via intratracheal nebulization; type: ADME, organism-based; set-up: dose 15 mg/kg, route endotracheal; settings: in vivo, inhaled_or_intranasal
Method in brief: (§1)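 Male Sprague-Dawley rats (280–350 g) were fasted 12 h, with a femoral catheter implanted the day before. Under isoflurane, 100 µl of CMS at 50 mg/ml in 0.4% NaCl (15 mg/kg) was sprayed intratracheally with a MicroSprayer (n=5). Arterial plasma was sampled from 0 to 300 min. CMS (after sulfuric acid hydrolysis) and colistin were measured by LC-MS/MS. Noncompartmental analysis: trapezoidal AUC, terminal log-linear half-life.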

[3] = tested on: Rattus norvegicus; test: Half life in Sprague-Dawley rat at 15 mg/kg, iv; type: ADME, organism-based; set-up: dose 15 mg/kg, route intravenous; settings: in vivo
Method in brief: (§2)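 CMS in 0.9% NaCl, 15 mg/kg, was given as an i.v. bolus through a femoral vein catheter to fasted male Sprague-Dawley rats (n=6). Arterial plasma was drawn at 0–180 min. CMS (measured as colistin after acid hydrolysis) and colistin were quantified by LC-MS/MS. Individual noncompartmental analysis; Vss = dose × AUMC / AUC².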

[4] = tested on: Rattus norvegicus; test: Half life in Sprague-Dawley rat assessed as Colistin level at 15 mg/kg administered via intratracheal nebulization; type: ADME, organism-based; set-up: dose 15 mg/kg, route endotracheal; settings: in vivo, inhaled_or_intranasal; method in brief: as §1
[5] = tested on: Rattus norvegicus; test: AUC in Sprague-Dawley rat at 15 mg/kg, iv; type: ADME, organism-based, Plasma; set-up: dose 15 mg/kg, route intravenous; settings: in vivo; method in brief: as §2
[6] = tested on: Rattus norvegicus; test: AUC in Sprague-Dawley rat at 15 mg/kg administered via intratracheal nebulization; type: ADME, organism-based, Plasma; set-up: dose 15 mg/kg, route endotracheal; settings: in vivo, inhaled_or_intranasal; method in brief: as §1
[7] = tested on: Rattus norvegicus; test: Half life in Sprague-Dawley rat at 15 mg/kg administered via intratracheal nebulization; type: ADME, organism-based; set-up: dose 15 mg/kg, route endotracheal; settings: in vivo, inhaled_or_intranasal; method in brief: as §1
[8] = tested on: Rattus norvegicus; test: AUC in Sprague-Dawley rat assessed as Colistin level at 15 mg/kg administered via intratracheal nebulization; type: ADME, organism-based, Plasma; set-up: dose 15 mg/kg, route endotracheal; settings: in vivo, inhaled_or_intranasal; method in brief: as §1
[9] = tested on: Rattus norvegicus; test: Volume of distribution at steady state in Sprague-Dawley rat at 15 mg/kg, iv; type: ADME, organism-based; set-up: dose 15 mg/kg, route intravenous; settings: in vivo; method in brief: as §2
[10] = tested on: Rattus norvegicus; test: Half life in Sprague-Dawley rat assessed as Colistin level at 15 mg/kg, iv; type: ADME, organism-based; set-up: dose 15 mg/kg, route intravenous; settings: in vivo; method in brief: as §2
[11] = tested on: Rattus norvegicus; test: AUC in Sprague-Dawley rat assessed as Colistin level at 15 mg/kg, iv; type: ADME, organism-based, Plasma; set-up: dose 15 mg/kg, route intravenous; settings: in vivo; method in brief: as §2

Sequence: COLISTIMETHATE SODIUM
- F [1]: 70%
- Cmax [2]: 5600 ng/mL
- t1/2 [3]: 22 min
- t1/2 [4]: 63.6 min
- AUC [5]: 1079 µg·min/mL
- AUC [6]: 756 µg·min/mL
- t1/2 [7]: 21 min
- AUC [8]: 607 µg·min/mL
- Vdss [9]: 0.33 L/kg
- t1/2 [10]: 35.5 min
- AUC [11]: 160 µg·min/mL
